The structures appear in SMILES notation.

This data set in a line: Toxicity liver stage against HepG2, at 10uM. The arrangement: test concentration 10 uM, cell line HepG2-A16-CD81EGFP. The note with it: human, HepG2-A16-CD81EGFP cells; read-out: INHIBITION
Format: cell-based. Put shortly: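 Uninfected HepG2-A16-CD81EGFP cells, 3 × 10^3 per well, 1536-well, plated on prespotted compound at 10 μM final, parasite-free screening media added to match infected plates; puromycin 10 μM positive, DMSO 0.5% negative; run in parallel with 48 h PbLuc assay at 37 °C, 5% CO2; viability by CellTiter-Glo luminescence, normalized to controls.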
For the compound `COc1ccc(CN2C[C@H](O)C[C@H]2c2nc(-c3ccccc3)no2)cc1`, the cytotoxicity at 10 µM stood at 0.223%. As for `CCn1cnc2c(cnn2-c2cccc(C)c2C)c1=O`, the cytotoxicity at 10 µM was -17.9%. As for `CCOCc1nn(C)c2c1CN(C(=O)c1ccno1)CC2`, the cytotoxicity at 10 µM came out at 8.61%. In the case of `COCCNC(=O)Cn1c(-c2cccc(F)c2)nc(C)c(CCO)c1=O` it was -2.37%.

Consider `CC(=O)Nc1nc(-c2ccc(C)c(C)c2)c[nH]1`, for which the cytotoxicity at 10 µM is -19.3%. `O=c1cc(-c2ccc(F)cc2)nc2n1CCCCC2`: the cytotoxicity at 10 µM was -1.91%. In the case of `Cn1ccc2c(C(=O)N3CCC(C(N)=O)CC3)cccc21`, the cytotoxicity at 10 µM was 2.92%. `Cc1cnc2n(c1=O)CC(C(=O)Nc1cccc3cccnc13)CS2` (stereo not drawn): the cytotoxicity at 10 µM was -19.6%.

For the compound `CC(C)NC(=O)c1ccc2c(c1)nc1n2CCN(c2ccccc2)C1`, the cytotoxicity at 10 µM was -3.99%. In the case of `CCn1nnc2c1C(COC)CN(C(=O)Cc1cccs1)C2` (stereo not drawn) it was -15.5%; in that of `Cc1noc([C@H]2CC[C@@H]3[C@@H](CCN3S(C)(=O)=O)O2)n1`, -19.3%. In the case of `CC(C(=O)O)n1nc(C(F)(F)F)c(Cl)c1C1CC1` (stereo not drawn), the cytotoxicity at 10 µM was 2.01%. In the case of `CC1(C(=O)N2CCOCC2)CN(CC2CCOCC2)CCO1` (stereo not drawn), the cytotoxicity at 10 µM worked out at 4.14%. In the case of `Cc1cc2ccncc2n1CC1(O)CCN(C(=O)c2ccncc2)CC1` it was 7.53%. In the case of `CN1C[C@@H](C(=O)NCC(F)(F)F)[C@@]2(CCc3ccccc3C(=O)N2)C1` it was 6.22%. As for `Cc1csc2c(C3CCCN(C(=O)Cn4cncn4)C3)nc(C)n12` (stereo not drawn), the figure is 5.27%; as for `CCCn1nccc1-c1nccnc1CC1CCN(C(C)=O)C1` (stereo not drawn), 1.34%; as for `CSCC[C@@H]1CN2CCC[C@H]2CN1Cc1coc2ccc(Cl)cc2c1=O`, 0.11%. As for `c1ccc(CCN2CCC(OCC3CCCCO3)CC2)nc1` (stereo not drawn), the cytotoxicity at 10 µM was -4.9%.

Regarding `COC(=O)CNC(=O)CCc1cc(Br)cs1`, the cytotoxicity at 10 µM came to 0.624%. As for `CCCC(=O)NC1CCCN(c2nc3ccccc3cc2CO)C1` (stereo not drawn), the figure is -44.5%; as for `CN(CC(=O)N1CCCC(n2ccnc2)C1)c1cnccn1` (stereo not drawn), 1.41%. As for `Cc1ccc(N2CCCN(C(=O)CCCn3ccnc3C)CC2)nn1`, the figure is -3.83%. As for `CCn1cnnc1CNC(=O)N(C)Cc1ccccc1OC`, the figure is -7.32%; as for `O=C(NCC(=O)N1CCCC1Cc1cccc(F)c1)C1CCCC1` (stereo not drawn), -18%; as for `Cn1cc(C(=O)NCCC(=O)N2CCCCC2)c(-c2cccnc2)n1`, -5.93%.

In the case of `CC(CS(C)(=O)=O)N(C(=O)Nc1ccc(F)cc1F)C1CC1` (stereo not drawn), the cytotoxicity at 10 µM worked out at 4.08%. In the case of `CCOc1ncccc1NC(=O)c1ccc(C(C)=O)s1` it was 2.99%; in that of `O=C(Nc1ccccc1OC1CCOC1)c1ccon1` (stereo not drawn), -0.238%; in that of `CC(O)CN1CCC(CN(C)CCC(=O)NC2CCCC2)CC1` (stereo not drawn), -0.663%.

As for `CC(=O)N(Cc1noc(C)n1)C1CCN(CC(=O)N(C)C2CC2)C1` (stereo not drawn), the cytotoxicity at 10 µM is -4.69%. In the case of `CC(C)c1nsc(N2CCOCC2)n1` it was -11%; in that of `CCOCCN1CCN(c2ccc(CN(C)C)cn2)CC1`, -4.11%.

As for `Cc1cc(CN(C)C(=O)C2CC(c3cccc(F)c3)=NO2)no1` (stereo not drawn), the cytotoxicity at 10 µM was 5.91%. Consider `Cc1nn(C)c2ncc(CN3CCN(c4ncccn4)CC3)cc12`, for which the cytotoxicity at 10 µM was -0.234%. In the case of `Nc1nccnc1C(=O)N1CCN(CCOc2ccccc2)CC1` it was 12.8%; in that of `Clc1ccccc1-c1nnc(CSCCN2CCOCC2)o1`, 0.728%; in that of `CC(C)NC(=O)CN(C1CC1)C(C)C1CC1` (stereo not drawn), -1.6%. In the case of `Cc1noc(CNc2c(N3CCCC3)cccc2N2CCCC2)n1` it was 0.184%. As for `CCCNC(=O)c1ccc(-c2ccco2)[nH]c1=O`, the figure is -5.68%; as for `Cn1cc(CCCNC(=O)NC2CCN(c3ccccc3)C2=O)cn1` (stereo not drawn), 6.75%. `O=C(Cc1cn2ccsc2n1)N(Cc1ccco1)CC1CCCO1` (stereo not drawn): the cytotoxicity at 10 µM was 7.07%.

With `COc1ccc(-c2nc(CNC(C)Cn3cccn3)cs2)cc1` (stereo not drawn), the cytotoxicity at 10 µM was 4.27%. On to `O=C(NCc1nc[nH]n1)c1cc(COc2cccc(F)c2)[nH]n1`, for which the cytotoxicity at 10 µM was -4.99%. In the case of `Cc1nc(C)c(-c2nnc(SCC(=O)O)n2C(C)c2ccccc2)o1` (stereo not drawn) it was 4.64%.

As to `c1ccc(N2CCCC(c3nc(-c4cccnn4)no3)C2)nc1` (stereo not drawn), the cytotoxicity at 10 µM is -3.42%. Take `Cc1nc(CCN)cc(N2CCC(O)(c3ccccc3)C2)n1` (stereo not drawn): the cytotoxicity at 10 µM is 2.03%. As for `CN1C(=O)C2(CCCN(C(=O)c3cccnc3O)C2)c2ccccc21` (stereo not drawn), the figure is -5.21%; as for `CCCc1nncn1-c1cc(OC)ccc1OC`, 7.93%.

In the case of `CN(C)C(C(=O)N1CCN(S(N)(=O)=O)CC1)c1ccccc1F` (stereo not drawn), the cytotoxicity at 10 µM is 0.199%.

Regarding `O=C(CN1CCOC1=O)N1CCc2nnc(-c3ccccc3)n2CC1`, the cytotoxicity at 10 µM was -16.2%. In the case of `CCc1ncc(C(=O)N2CCN(Cc3ncccc3C)CC2)cn1` it was -4.68%. In the case of `COc1nc2ccccc2cc1CN1CCC(CNS(C)(=O)=O)C1` (stereo not drawn) it was -2.7%; in that of `CCC(NS(C)(=O)=O)c1ccccc1C` (stereo not drawn), -43.2%. As for `Cc1ccccc1CS(=O)(=O)NCCCN1CCCCC1`, the figure is 19.4%; as for `Cc1nc(-c2ccccc2C)n(CC(=O)NC2CCCC2)n1`, 5.48%; as for `COc1c(CNCc2ccc3c(c2)OCCO3)c(C(C)C)nn1C`, -3.42%.

`CCN(CC1CCOC1)C(=O)c1cc(F)ccc1N1CCN(C)CC1` (stereo not drawn): the cytotoxicity at 10 µM was -7.68%. In the case of `Cc1cccc(NS(=O)(=O)c2cc3c(c(C(=O)O)c2)OCCO3)c1` it was -3.44%. In the case of `O=C(CC1CCCO1)N1CCCN(c2cccnn2)CC1` (stereo not drawn) it was -7.72%; in that of `NC(=O)Cn1cc(NC(=O)N2CCN(c3ccc(F)cc3)CC2)cn1`, -12.9%; in that of `Cc1cc(CN2CCN(C(=O)NC(C)c3cccnc3)CC2)no1` (stereo not drawn), -11.8%. In the case of `CCC(O)CN1CCN(C(=O)c2cccn2Cc2cccnc2)CC1` (stereo not drawn) it was -14.1%; in that of `O=C(NCCCn1nc2ccccn2c1=O)Nc1ccccc1Cl`, -22.3%. For the compound `COc1ccc(C(=O)N2CCCCC2c2nccs2)c(OC)c1` (stereo not drawn), the cytotoxicity at 10 µM was -10.7%. In the case of `CC(C)Oc1ncccc1CNC(=O)c1cnccn1`, the cytotoxicity at 10 µM was -10.2%. Regarding `Cn1cc(CN2CCc3c(COCC4CC4)cncc3C2)cn1`, the cytotoxicity at 10 µM was -6.33%. In the case of `Cn1cc(CN2CCc3onc(COc4cccnc4)c3C2)cn1` it was 4.78%; in that of `CN1CC(=O)N(c2cnn(C)c2)CC12CCN(Cc1cccs1)C2` (stereo not drawn), 3.48%; in that of `CC(C)N1CCO[C@H]2CN(C(=O)Cc3ccsc3)C[C@H]21`, 11.4%. In the case of `O=C(NC[C@]12COC[C@H]1CN(Cc1nccs1)C2)c1ccsc1` it was 4.09%; in that of `CC(C)N1CCC2(CC1)CC(NCc1ccccn1)c1ccccc1O2` (stereo not drawn), 0.806%; in that of `O=C(Nc1ccccc1)[C@H]1C[C@H]2CN(C(=O)Nc3ccccc3)C[C@@H]1O2`, 2.4%.

These data come from ChEMBL document CHEMBL4513216, “Probing the Open Global Health Chemical Diversity Library for Multistage-Active Starting Points for Next-Generation Antimalarials” (ACS Infect Dis, 2020).
